Data published in ChEMBL document CHEMBL4431309, “17β-Hydroxy-18-acetoxywithanolides from Aeroponically Grown Physalis crassifolia and Their Potent and Selective Cytotoxicity for Prostate Cancer Cells” (J Nat Prod, 2016).
Activity calls are given as the source filed them. The calls are words filed in the database; no cut-off is given here.

Experiments:
LNCaP [1] = experiment: Cytotoxicity against human LNCAP cells up to 5 uM after 72 hrs by resazurin-based colorimetric assay; assay type: functional, cell-based
Summary of the method: (§1)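 Androgen-sensitive human prostate adenocarcinoma line (LNCaP). Doxorubicin served as positive control and DMSO as negative control. Compounds were tested at concentrations up to 5.0 μM.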

PC-3M [2] = experiment: Cytotoxicity against human PC3M cells up to 5 uM after 72 hrs by resazurin-based colorimetric assay; assay type: functional, cell-based
Summary of the method: (§2)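 Metastatic human prostate adenocarcinoma line (PC-3M). Controls were doxorubicin (positive) and DMSO (negative). The highest concentration tested was 5.0 μM.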

MCF7 [3] = experiment: Cytotoxicity against human MCF7 cells up to 5 uM after 72 hrs by resazurin-based colorimetric assay; assay type: functional, cell-based
Summary of the method: (§3)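 Human breast cancer line (MCF-7). Doxorubicin was the positive control and DMSO the negative control. Testing went up to 5.0 μM.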

NCI-H460 [4] = experiment: Cytotoxicity against human NCI-H460 cells up to 5 uM after 72 hrs by resazurin-based colorimetric assay; assay type: functional, cell-based
Summary of the method: (§4)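 Human non-small-cell lung cancer line (NCI-H460). Doxorubicin was included as positive control and DMSO as negative control. The maximum concentration tested was 5.0 μM.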

SF-268 [5] = experiment: Cytotoxicity against human SF268 cells up to 5 uM after 72 hrs by resazurin-based colorimetric assay; assay type: functional, cell-based
Summary of the method: (§5)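 Doxorubicin (positive) and DMSO (negative) were run as controls. Compounds were tested up to a highest concentration of 5.0 μM.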

HFF [6] = experiment: Cytotoxicity against human HFF cells up to 5 uM after 72 hrs by resazurin-based colorimetric assay; assay type: cell-based; summary of the method: as §5
LNCaP [7] = experiment: Cytotoxicity against human LNCAP cells after 72 hrs by resazurin-based colorimetric assay; assay type: functional, cell-based; summary of the method: as §1
PC-3M [8] = experiment: Cytotoxicity against human PC3M cells after 72 hrs by resazurin-based colorimetric assay; assay type: functional, cell-based; summary of the method: as §2
MCF7 [9] = experiment: Cytotoxicity against human MCF7 cells after 72 hrs by resazurin-based colorimetric assay; assay type: functional, cell-based; details: MCF7, 72 h; summary of the method: as §3
NCI-H460 [10] = experiment: Cytotoxicity against human NCI-H460 cells after 72 hrs by resazurin-based colorimetric assay; assay type: functional, cell-based; details: NCI-H460, 72 h; summary of the method: as §4
SF-268 [11] = experiment: Cytotoxicity against human SF268 cells after 72 hrs by resazurin-based colorimetric assay; assay type: functional, cell-based; details: SF-268, 72 h; summary of the method: as §5
HFF [12] = experiment: Cytotoxicity against human HFF cells after 72 hrs by resazurin-based colorimetric assay; assay type: cell-based; summary of the method: as §5

| SMILES | Activity (LNCaP [1]) | Activity (PC-3M [2]) | Activity (MCF7 [3]) | Activity (NCI-H460 [4]) | Activity (SF-268 [5]) | Activity (HFF [6]) | IC50 (LNCaP [7]) [nM] | IC50 (PC-3M [8]) [nM] | IC50 (MCF7 [9]) [nM] | IC50 (NCI-H460 [10]) [nM] | IC50 (SF-268 [11]) [nM] | IC50 (HFF [12]) [nM] |
| --- | --- | --- | --- | --- | --- | --- | --- | --- | --- | --- | --- | --- |
| CC(=O)OC[C@]12CC[C@H]3[C@@H](CC=C4CC=CC(=O)[C@@]43C)[C@]1(O)[C@@H](OC(C)=O)C[C@@]2(O)[C@@](C)(O)[C@H]1CC(C)=C(CO)C(=O)O1 | inactive | inactive | inactive | inactive | inactive | Non-Toxic | – | – | – | – | – | – |
| CC(=O)OC[C@]12CC[C@H]3[C@@H](CC=C4CC=CC(=O)[C@@]43C)[C@]1(O)[C@@H](OC(C)=O)C[C@@]2(O)[C@@](C)(O)[C@H]1CC(C)=C(CO[C@@H]2O[C@H](CO)[C@@H](O)[C@H](O)[C@H]2O)C(=O)O1 | inactive | inactive | inactive | inactive | inactive | Non-Toxic | – | – | – | – | – | – |
| CC(=O)OC[C@]12CC[C@H]3[C@@H](CC=C4C[C@@H](OS(=O)(=O)O)CC(=O)[C@@]43C)[C@]1(O)CC[C@@]2(O)[C@@](C)(O)[C@H]1CC(C)=C(C)C(=O)O1 | – | – | – | – | – | – | 210 | 560 | 2200 | 3800 | > 5000 | > 5000 |
| CC(=O)OC[C@]12CC[C@H]3[C@@H](CC=C4CC=CC(=O)[C@@]43C)[C@]1(O)[C@@H](OC(C)=O)C[C@@]2(O)[C@@](C)(O)[C@H]1CC(CO[C@@H]2O[C@H](CO)[C@@H](O)[C@H](O)[C@H]2O)=C(C)C(=O)O1 | inactive | inactive | inactive | inactive | inactive | Non-Toxic | – | – | – | – | – | – |
| CC(=O)OC[C@]12CC[C@H]3[C@@H](CC=C4CC=CC(=O)[C@@]43C)[C@]1(O)CC[C@@H]2[C@@](C)(O)[C@@H]1OC(=O)C(C)=C(C)[C@@H]1O | inactive | inactive | inactive | inactive | inactive | Non-Toxic | – | – | – | – | – | – |
| C/C(=C1/C(=O)C[C@H]2[C@@H]3[C@@H]4O[C@@H]4[C@@]4(O)CC=CC(=O)[C@]4(C)[C@H]3CC[C@]12C)[C@H]1C[C@]2(C)O[C@]2(C)[C@H](O)O1 | inactive | inactive | inactive | inactive | inactive | Non-Toxic | – | – | – | – | – | – |
| COc1cccc2c1C(=O)c1c(O)c3c(c(O)c1C2=O)C[C@@](O)(C(=O)CO)C[C@@H]3O[C@H]1C[C@H](N)[C@H](O)[C@H](C)O1 [DOXORUBICIN] | – | – | – | – | – | – | – | 250 | 320 | – | – | – |
| CC(=O)OC[C@]12CC[C@H]3[C@@H](CC=C4CC=CC(=O)[C@@]43C)[C@]1(O)[C@@H](O)C[C@@]2(O)[C@@](C)(O)[C@H]1CC(C)=C(C)C(=O)O1 | – | – | – | – | – | – | 190 | 600 | > 2500 | > 2500 | > 2500 | – |
| CC1=C(C)C(=O)O[C@@H]([C@](C)(O)[C@H]2CC[C@@]3(O)[C@@H]4[C@@H]5O[C@@H]5[C@@]5(O)CC=CC(=O)[C@]5(C)[C@H]4CC[C@]23C)C1 | inactive | inactive | inactive | inactive | inactive | Non-Toxic | – | – | – | – | – | – |
| CC(=O)OC[C@]12CC[C@H]3[C@@H](CC=C4CC=CC(=O)[C@@]43C)[C@]1(O)CC[C@@]2(O)[C@@](C)(O)[C@H]1CC(C)=C(CO)C(=O)O1 | – | – | – | – | – | – | 3700 | > 5000 | > 5000 | > 5000 | > 5000 | – |
| CC(=O)OC[C@]12CC[C@H]3[C@@H](CC=C4C[C@@H](OS(=O)(=O)O)CC(=O)[C@@]43C)[C@]1(O)[C@@H](OC(C)=O)C[C@@]2(O)[C@@](C)(O)[C@H]1CC(C)=C(C)C(=O)O1 | – | – | – | – | – | – | 120 | 430 | > 5000 | 2500 | 2800 | – |
| CC(=O)OC[C@]12CC[C@H]3[C@@H](CC=C4C=CCC(=O)[C@@]43C)[C@]1(O)[C@@H](OC(C)=O)C[C@@]2(O)[C@@](C)(O)[C@H]1CC(CO)=C(C)C(=O)O1 | inactive | inactive | inactive | inactive | inactive | Non-Toxic | – | – | – | – | – | – |
| CC(=O)OC[C@]12CC[C@H]3[C@@H](CC=C4CC=CC(=O)[C@@]43C)[C@]1(O)CC[C@@H]2[C@@](C)(O)[C@H]1CC(C)=C(C)C(=O)O1 | inactive | inactive | inactive | inactive | inactive | Non-Toxic | – | – | – | – | – | – |
| CC1=C(CO)C(=O)O[C@@H]([C@@H](C)[C@H]2CC[C@H]3[C@@H]4C[C@H]5O[C@]56[C@@H](O)C=CC(=O)[C@]6(C)[C@H]4CC[C@]23C)C1 [WITHAFERIN A] | – | – | – | – | – | – | – | 410 | – | < 400 | < 400 | > 6800 |
| CC(=O)OC[C@]12CC[C@H]3[C@@H](C[C@H]4O[C@]45CC=CC(=O)[C@]35C)[C@]1(O)[C@@H](OC(C)=O)C[C@@]2(O)[C@@](C)(O)[C@H]1CC(C)=C(C)C(=O)O1 | – | – | – | – | – | – | 1200 | 1800 | > 2500 | > 2500 | > 2500 | – |
